Data set [1] deals with T1, 3',5'-cyclic-AMP phosphodiesterase 4B (Homo sapiens, UniProt Q07343). Nature of the data set: Inhibition of human PDE4B by ELISA. (An ELISA detects its analyte on a solid surface through an enzyme-linked reagent.)
In data set [2] the target is T1, 3',5'-cyclic-AMP phosphodiesterase 4B. The experiment in a line: Inhibition of PDE4B (unknown origin) assessed as increase in cAMP level by measuring cAMP level after 3 hrs by cell based ELISA.
Data set [3] shares this target. The experiment in a line: Inhibition of PDE4B (unknown origin) assessed as reduction in TNFalpha level after 1.5 hrs by cell based ELISA. Conditions: concentration not given here.
Data set [4] in a line: Half life in Wistar rat liver S9 fraction at 20 uM in presence of NADPH by HPLC-UV analysis. Type of data set: ADME, subcellular. In short, it runs like this:
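Phase I stability in liver S9 (9,000× g) from male Wistar rats, prepared at 0–4°C. […] Stopped with cold acetonitrile plus chlorzoxazone internal standard. Centrifuged, then intact compound quantified by HPLC-UV; t1/2 and CLint derived from this.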

Data set [5] in a line: Intrinsic clearance in Wistar rat liver S9 fraction at 20 uM in presence of NADPH by UPLC-MS/MS analysis. It is filed as ADME, subcellular.
Data set [6] can be described thus: Protein binding in human plasma after 5 hrs by equilibrium dialysis method. It is filed as ADME, cell-free. The note with it: read-out: PPB (converted). Put shortly: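 Equilibrium dialysis across a cellulose membrane (MWCO 12-14 kDa) against isotonic PBS pH 7.4, with human plasma, 37°C for 5 hr. Compound in the plasma and buffer compartments measured by validated RP-HPLC-UV. %Bound = [1 − (buffer conc/plasma conc)] × 100.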
On the technique in general: In equilibrium dialysis only unbound substance equilibrates across the membrane.

The nature of data set [7]: Half life in Sprague-Dawley rat at 1 mg/kg, sc administered as single dose by UPLC-MS/MS analysis. Type of data set: ADME, organism-based. The note with it: in vivo.
A short description of data set [8]: Tmax in Sprague-Dawley rat at 1 mg/kg, sc administered as single dose by UPLC-MS/MS analysis. It is filed as ADME, organism-based. The note with it: in vivo.
Data set [9] can be described thus: Cmax in Sprague-Dawley rat at 1 mg/kg, sc administered as single dose by UPLC-MS/MS analysis. It is filed as ADME, organism-based. Set-up: dose 1 mg/kg, route subcutaneous. Conditions: in vivo.
Data set [10] is described as follows: AUC (0 to t) in Sprague-Dawley rat at 1 mg/kg, sc administered as single dose by UPLC-MS/MS analysis. It is filed as ADME, organism-based. Conditions: in vivo.
Data set [11] is described as follows: AUC (0 to infinity) in Sprague-Dawley rat at 1 mg/kg, sc administered as single dose by UPLC-MS/MS analysis. Conditions: in vivo. Type of data set: ADME, organism-based. Details: dose 1 mg/kg, route subcutaneous, time infinity.
Data set [12] deals with 3',5'-cyclic-AMP phosphodiesterase 4D (Homo sapiens, UniProt Q08499). The experiment in a line: Inhibition of human PDE4D by ELISA.
The species named for data set [13] is Homo sapiens. Nature of the data set: Selectivity ratio of IC50 for human PDE4D to IC50 for human PDE4B.
A short description of data set [14]: Drug metabolism in Wistar rat liver S9 fraction assessed as aromatic hydroxylation of benzathiazole moiety at 20 uM in presence of NADPH by UPLC-MS/MS analysis. It is filed as ADME, subcellular. The note with it: s9, 20 µM.
A short description of data set [15]: Metabolic stability in Wistar rat liver S9 fraction assessed as parent compound remaining at 20 uM in presence of NADPH by UPLC-MS/MS analysis. It is filed as ADME, subcellular. Conditions: read-out: Stability.
Data set [16] can be described thus: Drug metabolism in Wistar rat liver S9 fraction assessed as 3-(cyclopropylmethoxy)-4-(difluoromethoxy)-N-(2-hydroxybenzo[d]thiazol-6-yl)benzamide formation at 20 uM in presence of NADPH by UPLC-MS/MS analysis. Type of data set: ADME, subcellular. The note with it: s9, 20 µM.
Data set [17] can be described thus: Drug metabolism in Wistar rat liver S9 fraction assessed as N-(4-amino-3-mercaptophenyl)-3-(cyclopropylmethoxy)-4-(difluoromethoxy)benzamide formation at 20 uM in presence of NADPH by UPLC-MS/MS analysis. Type of data set: ADME, subcellular. Conditions: s9, 20 µM.
Data set [18] in a line: Drug level in Wistar rat liver S9 fraction treated with N-(benzo[d]thiazol-6-yl)-3-(cyclopropylmethoxy)-4-(difluoromethoxy)benzamide at 20 uM in presence of NADPH by UPLC-MS/MS analysis. Conditions: s9, 20 µM. Type of data set: ADME, subcellular.
The target of data set [19] is T1, 3',5'-cyclic-AMP phosphodiesterase 4B. Nature of the data set: Inhibition of PDE4B (unknown origin) assessed as increase in cAMP level after 3 hrs by cell based ELISA relative to roflumilast.

Sequence of 3',5'-cyclic-AMP phosphodiesterase 4D (Q08499 whole entry): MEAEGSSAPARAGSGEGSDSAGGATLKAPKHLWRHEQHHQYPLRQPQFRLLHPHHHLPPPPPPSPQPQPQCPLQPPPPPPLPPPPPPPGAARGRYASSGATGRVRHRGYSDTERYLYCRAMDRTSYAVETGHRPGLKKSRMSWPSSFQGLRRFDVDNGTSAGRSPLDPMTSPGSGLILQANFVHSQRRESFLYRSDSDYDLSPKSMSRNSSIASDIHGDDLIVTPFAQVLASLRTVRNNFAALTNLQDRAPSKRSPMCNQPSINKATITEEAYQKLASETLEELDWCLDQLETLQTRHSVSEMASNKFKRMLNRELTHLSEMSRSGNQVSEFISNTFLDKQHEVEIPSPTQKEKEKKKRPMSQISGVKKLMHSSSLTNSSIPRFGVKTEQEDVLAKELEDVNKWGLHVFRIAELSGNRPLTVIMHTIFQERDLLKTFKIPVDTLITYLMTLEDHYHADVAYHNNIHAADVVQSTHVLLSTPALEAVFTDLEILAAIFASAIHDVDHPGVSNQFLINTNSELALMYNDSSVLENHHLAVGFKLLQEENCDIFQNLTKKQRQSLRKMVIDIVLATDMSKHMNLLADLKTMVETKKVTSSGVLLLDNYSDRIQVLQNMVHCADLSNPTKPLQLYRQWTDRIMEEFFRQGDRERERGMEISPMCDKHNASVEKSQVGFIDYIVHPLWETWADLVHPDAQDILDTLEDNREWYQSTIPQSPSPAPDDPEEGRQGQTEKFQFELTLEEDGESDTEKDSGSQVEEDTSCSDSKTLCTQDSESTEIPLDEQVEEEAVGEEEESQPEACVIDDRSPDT
T1 sequence (Q07343 whole entry): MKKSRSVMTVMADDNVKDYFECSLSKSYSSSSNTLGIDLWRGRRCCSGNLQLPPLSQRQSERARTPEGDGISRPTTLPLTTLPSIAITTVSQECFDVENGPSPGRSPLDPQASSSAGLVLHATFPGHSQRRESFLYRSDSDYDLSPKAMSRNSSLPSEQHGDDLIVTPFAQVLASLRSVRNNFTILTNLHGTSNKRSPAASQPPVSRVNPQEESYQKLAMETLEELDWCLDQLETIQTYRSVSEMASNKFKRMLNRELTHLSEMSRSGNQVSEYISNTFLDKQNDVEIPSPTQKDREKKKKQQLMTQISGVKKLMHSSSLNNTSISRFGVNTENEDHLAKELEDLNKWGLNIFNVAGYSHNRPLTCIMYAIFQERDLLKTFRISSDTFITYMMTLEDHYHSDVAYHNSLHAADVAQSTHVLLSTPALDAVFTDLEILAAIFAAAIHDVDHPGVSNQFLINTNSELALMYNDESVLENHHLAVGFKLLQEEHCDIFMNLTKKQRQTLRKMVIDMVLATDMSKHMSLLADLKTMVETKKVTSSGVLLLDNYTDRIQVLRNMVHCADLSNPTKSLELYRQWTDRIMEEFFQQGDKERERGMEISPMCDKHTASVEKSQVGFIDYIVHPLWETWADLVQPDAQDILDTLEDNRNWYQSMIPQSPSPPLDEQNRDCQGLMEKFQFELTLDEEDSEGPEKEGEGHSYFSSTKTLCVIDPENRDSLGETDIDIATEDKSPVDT

Take `N#Cc1ccc2nc(NC(=O)c3ccc(OC(F)F)c(OCC4CC4)c3)sc2c1`: in data set [1], 1.28 nM corresponded to half-maximal inhibition (IC50).

Turning to `O=C(Nc1c(Cl)cncc1Cl)c1ccc(OC(F)F)c(OCC2CC2)c1` [ROFLUMILAST], the Activity in data set [2] is 1.9 pmol/mL. The inhibition in data set [3] turned out to be 70.3%. Also, the half-life at 20 µM in [4] is 0.205 h. In addition, in [5], the CLint at 20 µM came to 6.85 L/h/kg. Further, in data set [6], the fraction unbound at 5 h was 0.0151. Further, the half-life in [7] is 6.94 h. For the same compound, the Tmax in [8] was determined as 1 h. The compound also yielded a Cmax in data set [9] of 109 µg/mL. For the same compound, the AUC(0-t) in data set [10] stood at 449 µg·h/mL. In [11], this compound showed an AUC(0-inf) of 500 µg·h/mL.

As for `COc1cccc2sc(NC(=O)c3ccc(OC(F)F)c(OCC4CC4)c3)nc12`, the half-maximal inhibitory concentration (IC50) in [1] worked out at 1.06 nM.

On to `O=C(Nc1nc2ccc(C(F)(F)F)cc2s1)c1ccc(OC(F)F)c(OCC2CC2)c1`, for which, in data set [1], half-maximal inhibition (IC50) required 5.23 nM. This IC50 lies about 4.9-fold higher than the previous one.

Consider `O=C(Nc1nc2ccccc2s1)c1ccc(OC(F)F)c(OCC2CC2)c1`, for which the IC50 in [1] came out at 0.57 nM; in [12], 5.07 nM. Further, in [13], the Ratio IC50 came out at 8.89. In addition, in data set [2], the Activity worked out at 2.68 pmol/mL. Further, in data set [3], the inhibition is 58.6%. Moreover, the half-life at 20 µM in data set [4] stood at 0.705 h. The CLint at 20 µM in data set [5] was 1.99 L/h/kg. For the same compound, the half-life in data set [7] was 9.82 h. Also, the Tmax in data set [8] turned out to be 1 h. Moreover, in data set [9], the Cmax worked out at 95.5 µg/mL. Also, in [10], the AUC(0-t) came to 594 µg·h/mL. Further, the AUC(0-inf) in data set [11] is 800 µg·h/mL. In addition, the Drug metabolism entry in data set [14] was “Metabolite_Detected”. For the same compound, the remaining at 20 µM in data set [15] was found to be 36.4%.

As to `O=C(Nc1ccc2ncsc2c1)c1ccc(OC(F)F)c(OCC2CC2)c1`, the IC50 in [1] came out at 0.68 nM; in [12] it was 2.73 nM. Also, the Ratio IC50 in [13] is 4.01. Also, the half-life at 20 µM in [4] came to 1.05 h. Besides, the CLint at 20 µM in data set [5] amounted to 1.34 L/h/kg. Also, the fraction unbound at 5 h in data set [6] is 0.0361. For the same compound, the half-life in data set [7] is 22 h. The Tmax in data set [8] was 2 h. This compound also gave a Cmax in data set [9] of 86.2 µg/mL. Also, in [10], the AUC(0-t) amounted to 892 µg·h/mL. Further, in data set [11], the AUC(0-inf) worked out at 1620 µg·h/mL. The Drug metabolism entry in data set [16] and in [17] was “Metabolite_Detected” each time. In addition, the remaining at 20 µM in data set [15] stood at 36.8%.

For the compound `COc1ccc2nc(NC(=O)c3ccc(OC(F)F)c(OCC4CC4)c3)sc2c1`, the IC50 in data set [1] is 2.28 to 2.29 nM.

With `Nc1ccc(NC(=O)c2ccc(OC(F)F)c(OCC3CC3)c2)cc1S`, the Drug metabolism result in [18] is recorded as “Metabolite_Detected”.

In data set [1], `O=C(Nc1nc2ccc([N+](=O)[O-])cc2s1)c1ccc(OC(F)F)c(OCC2CC2)c1` displayed an IC50 of 8.67 nM.

Regarding `Cc1nc2ccc(NC(=O)c3ccc(OC(F)F)c(OCC4CC4)c3)cc2s1`, in [1], the IC50 worked out at 1.26 nM.

Turning to `O=C(Nc1ccc2nc(S)sc2c1)c1ccc(OC(F)F)c(OCC2CC2)c1`, the concentration for half-maximal inhibition (IC50) amounted to 0.75 nM in [1] and 4.54 nM in data set [12]. The Ratio IC50 in data set [13] is 6.05. Moreover, the Activity in data set [2] is 4.45 pmol/mL. Moreover, the inhibition in data set [3] is 67.8%. Also, the fold change (FC) in [19] was > 2. Besides, the half-life at 20 µM in data set [4] was found to be 4.13 h. In data set [5], the CLint at 20 µM is 0.34 L/h/kg. For the same compound, the fraction unbound at 5 h in [6] is 0.463. The half-life in data set [7] is 22 h. In data set [8], the Tmax stood at 2 h. This compound also displayed a Cmax in [9] of 114 µg/mL. The compound also had an AUC(0-t) in [10] of 622 µg·h/mL. The same compound gave an AUC(0-inf) in data set [11] of 1040 µg·h/mL. In data set [15], the remaining at 20 µM was determined as 84.2%.

For `O=C(Nc1ccc2nc(O)sc2c1)c1ccc(OC(F)F)c(OCC2CC2)c1`, the Drug metabolism result in [18] was “Metabolite_Detected”.

In [1], `O=C(Nc1nc2ccc(Cl)cc2s1)c1ccc(OC(F)F)c(OCC2CC2)c1` registered an IC50 of 1.22 nM. This lies in the single-digit nanomolar range.

For the compound `COc1cc2nc(NC(=O)c3ccc(OC(F)F)c(OCC4CC4)c3)sc2cc1OC`, the IC50 in data set [1] is 1.17 nM.

The compound `CCOc1ccc2nc(NC(=O)c3ccc(OC(F)F)c(OCC4CC4)c3)sc2c1` returned a half-maximal inhibitory concentration (IC50) in data set [1] of 2.92 nM.

Take `O=C(Nc1nccs1)c1ccc(OC(F)F)c(OCC2CC2)c1`: the IC50 in data set [1] turned out to be 1.6 nM.

On to `O=C(Nc1nc2ccc(F)cc2s1)c1ccc(OC(F)F)c(OCC2CC2)c1`, for which inhibition in data set [1] was half-maximal at 1.87 nM (IC50).

As a reminder, the IC50 is the point on the concentration scale where inhibition reaches its midpoint. Low readings indicate inhibition by little substance, high ones a need for much substance. One may read the inhibition as how much of the control response was suppressed. By half-life is commonly meant the time in which the quantity being followed falls by half. The Tmax is the time from dosing to the highest level. As a reminder, the Cmax is the maximum level reached in the sampled fluid or tissue. The term AUC(0-t) denotes the area under the concentration-time curve up to a stated or last time point. The low end stands for low exposure, the high end for high exposure. Usually AUC(0-inf) stands for total exposure, with the tail of the curve extrapolated. A lower AUC(0-inf) goes with low exposure.

The record behind these values is ChEMBL document CHEMBL4196041 (Eur J Med Chem, 2018).
